The target in series [1] is prostaglandin G/H synthase 1 (Bos taurus) (UniProt O62664). The experiment in a line: Inhibition of prostaglandin synthetase (bovine) using arachidonic acid as substrate preincubated for 10 mins followed by substrate addition.
Series [2] relates to Rattus norvegicus. The series is described as follows: Inhibition of PGF2-alpha formation in ip dosed rat serum after 1 hr by radioimmunoassay. In kind it is functional. Put shortly: (§1)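 Male rats, about 200 g, five per group, dosed at various levels ip or orally by intubation. Killed 1 h later and serum prepared. Serum extracted with ethyl acetate, extract evaporated under nitrogen, then assayed by radioimmunoassay using rabbit antibodies raised to PGF2α.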

Series [3] concerns Rattus norvegicus. The series is described as follows: Inhibition of PGF2-alpha formation in po dosed rat serum after 1 hr by radioimmunoassay. It is filed as functional. Put shortly:
as §1

Series [4] relates to Platelet. The series is described as follows: Inhibition of collagen-induced platelet aggregation in human platelet-rich plasma after 5 mins. In kind it is functional. Put shortly: (§2)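 Human PRP from centrifugation (180g, 15 min, room temperature); PPP from spinning PRP at 1000g for 2 min. 1 mL PRP stirred at 1000 rpm at 37 °C in a densitometer. Compounds added in physiological saline at various concentrations and incubated 5 min. Aggregation then triggered with ADP, epinephrine hydrochloride or human mammary-gland collagen. IC50 extrapolated from % inhibition vs log concentration.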

Series [5] concerns Platelet. The series is described as follows: Inhibition of ADP-induced platelet aggregation in human platelet-rich plasma after 5 mins. In kind it is functional. Put shortly: as §2
For series [6], the system named is Platelet. The experiment in a line: Inhibition of epinephrine hydrochloride-induced platelet aggregation in human platelet-rich plasma after 5 mins. It is filed as functional. Put shortly: as §2
The subject of another series is Mus musculus. The experiment in a line: Inhibition of arachidonic acid-induced diarrhea in po dosed mouse treated for 1 hr prior to arachidonic acid-challenge measured after 30 mins. In kind it is functional. Put shortly: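 Male mice, 18-20 g, given compound orally 1 h before arachidonic acid 4 mg/kg ip. Diarrhea scored 0-4 on paper towels by pellet softness and wet ring.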

Series [7] concerns Rattus norvegicus. The series is described as follows: Toxicity in po dosed rat assessed as gastric ulcer incidence after 4 hrs. In kind it is organism-based, Stomach. The conditions noted are these: in vivo. Put shortly: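 Male rats fasted 18 h with water ad libitum. Dosed orally 4 h before autopsy. Stomachs opened along the lesser curvature, everted, rinsed in saline and examined for focal petechiae.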

Series [8] in a line: Toxicity in po dosed mouse. In kind it is organism-based. The conditions noted are these: in vivo. Put shortly:
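Acute oral (single-dose) administration to mice; the endpoint was the LD50 in mg/kg.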

A short description of series [9]: Toxicity in po dosed mouse treated for 14 days. The following applies: in vivo. It is filed as organism-based.
Series [10] is filed under the species Rattus norvegicus. The series is described as follows: Toxicity in rat assessed as systemic antiinflammatory activity. In kind it is organism-based. The following applies: in vivo.
Series [11] is filed under the species Rattus norvegicus. The experiment in a line: Toxicity in rat assessed as systemic analgesic activity. The following applies: in vivo. It is filed as organism-based.
The target of series [12] is prostaglandin G/H synthase 1 (Bos taurus) (UniProt O62664). The experiment in a line: Ratio of indomethacin IC50 to compound IC50 for prostaglandin synthetase (bovine).
The mark [13] stands for this setting: Homo sapiens, Platelet, Plasma, 5 min, read-out: IC50.

Broadly, the IC50 is the point on the concentration scale where inhibition reaches its midpoint. By ED50 is commonly meant the dose at which the effect has come halfway, by size or by number of responders. What is called LD50 is the dose expected to kill half of the subjects tested. High values mean a less toxic substance, low ones a more toxic substance.

On to `NC(=O)c1[nH]c2ccc(C(O)(C(F)(F)F)C(F)(F)F)cc2c1-c1ccccc1`, for which the IC50 in series [1] came out at 7 µM.

In the case of `N#Cc1[nH]c2ccc(C(O)(C(F)(F)F)C(F)(F)F)cc2c1-c1ccccc1`, the ED50 in the series on Rattus norvegicus [2] was 15 mg/kg; in the series with Rattus norvegicus [3], 28 mg/kg; with Mus musculus it was 5 mg/kg; with Rattus norvegicus [7], > 250 mg/kg. In addition, the IC50 with Platelet [4] turned out to be 4.2 µM; with Platelet [5] it was 7.3 µM; with Platelet [6] (setting [13]), 34 µM; in series [1] it was 0.5 µM. Besides, the LD50 in series [8] is > 1000 mg/kg. The LD50 at 336 h in series [9] is > 1000 mg/kg. Further, the Activity entry in the series filed under Rattus norvegicus [10] and in the series filed under Rattus norvegicus [11] was “Non-toxic” each time. In addition, in series [12], the Ratio IC50 turned out to be 2.

Turning to `CC(=O)Oc1ccccc1C(=O)O` [ASPIRIN], the ED50 in the series on Rattus norvegicus [2] stood at 10 mg/kg; in the series on Rattus norvegicus [3], 6.7 mg/kg; in the series on Mus musculus, 1.3 mg/kg; in the series with Rattus norvegicus [7], 49 mg/kg. Moreover, the IC50 in the series with Platelet [4] came out at 31 µM; in the series with Platelet [5] it was 25 µM; with Platelet [6] (platelet), 18 µM.

Consider `COc1ccc2c(c1)c(CC(=O)O)c(C)n2C(=O)c1ccc(Cl)cc1` [INDOMETHACIN], for which the ED50 with Rattus norvegicus [2] is < 1 mg/kg; with Rattus norvegicus [3], < 1 mg/kg; with Mus musculus, 0.8 mg/kg; in the series on Rattus norvegicus [7], 3 mg/kg. The results for the IC50 with Platelet [4], in the series with Platelet [5] and with Platelet [6] (setting [13]) were 2.8 µM, 0.1 µM and 3.2 µM, respectively.
